Test results reported in ChEMBL document CHEMBL1151249, “Cytotoxic and antimicrobial constituents of the bark of Diospyros maritima collected in two geographical locations in Indonesia” (J Nat Prod, 2004).
In brackets after ≈: the same amount, converted by molar mass. Activity calls are given as the source filed them. The rule behind the calls is not given here.

How the values were obtained:
[1] = test system: KB; experiment: Cytotoxicity against human KB cells; type: functional, cell-based; conditions: read-out: ED50 (the source's name)
[2] = test system: Lu1; experiment: Cytotoxicity against human Lu1 cells; type: functional; conditions: read-out: ED50 (the source's name)
[3] = test system: LNCaP; experiment: Cytotoxicity against human LNCAP cells; type: functional; conditions: read-out: ED50 (the source's name)
[4] = Cytotoxicity against human HUVEC; type: cell-based; conditions: HUVEC cells, read-out: ED50 (the source's name)
[5] = test system: Micrococcus luteus; experiment: Antimicrobial activity against Micrococcus luteus after 18 hrs by zone-of-inhibition assay; type: functional, organism-based
[6] = test system: Micrococcus luteus; experiment: Antimicrobial activity against Micrococcus luteus assessed as 99.9 % growth inhibition after 18 hrs by zone-of-inhibition assay; type: functional
[7] = test system: Staphylococcus aureus; experiment: Antimicrobial activity against Staphylococcus aureus after 18 hrs by zone-of-inhibition assay; type: functional, organism-based
[8] = test system: Staphylococcus aureus; experiment: Antimicrobial activity against Staphylococcus aureus assessed as 99.9 % growth inhibition after 18 hrs by zone-of-inhibition assay; type: functional
[9] = test system: Mycolicibacterium smegmatis; experiment: Antimicrobial activity against Mycobacterium smegmatis after 18 hrs by zone-of-inhibition assay; type: functional, organism-based
[10] = test system: Mycolicibacterium smegmatis; experiment: Antimicrobial activity against Mycobacterium smegmatis assessed as 99.9 % growth inhibition after 18 hrs by zone-of-inhibition assay; type: functional
[11] = test system: Mycobacterium avium; experiment: Antimicrobial activity against Mycobacterium avium after 18 hrs by zone-of-inhibition assay; type: functional, organism-based
[12] = test system: Candida albicans; experiment: Antifungal activity against Candida albicans after 18 hrs by zone-of-inhibition assay; type: functional, organism-based; conditions: Candida albicans, 18 h
[13] = test system: Cryptococcus neoformans; experiment: Antifungal activity against Cryptococcus neoformans after 18 hrs by zone-of-inhibition assay; type: functional, organism-based; conditions: Cryptococcus neoformans, 18 h
[14] = test system: Cryptococcus neoformans; experiment: Antifungal activity against Cryptococcus neoformans assessed as 99.9 % growth inhibition after 18 hrs by zone-of-inhibition assay; type: functional
[15] = test system: Saccharomyces cerevisiae; experiment: Antifungal activity against Saccharomyces cerevisiae after 18 hrs by zone-of-inhibition assay; type: functional, organism-based
[16] = test system: Saccharomyces cerevisiae; experiment: Antifungal activity against Saccharomyces cerevisiae assessed as 99.9 % growth inhibition after 18 hrs by zone-of-inhibition assay; type: functional
[17] = test system: Aspergillus niger; experiment: Antifungal activity against Aspergillus niger after 18 hrs by zone-of-inhibition assay; type: functional, organism-based
[18] = test system: Aspergillus niger; experiment: Antifungal activity against Aspergillus niger assessed as 99.9 % growth inhibition after 18 hrs by zone-of-inhibition assay; type: functional
[19] = test system: KB; experiment: Antitumor activity against human KB cell xenografted mouse by hollow fiber assay; type: functional, cell-based
Procedure, shortened: (§1)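 Hollow fiber assay in mice with KB, LNCaP or Lu1 cells in fibers implanted at intraperitoneal and subcutaneous sites. Mice were treated by injection at doses from 1.25 to 10 mg/kg or up to 50 mg/kg. Tumor cell growth inhibition in the fibers was assessed at each site.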

[20] = test system: Lu1; experiment: Antitumor activity against human Lu1 cell xenografted mouse by hollow fiber assay; type: functional, cell-based; procedure, shortened: as §1
[21] = test system: LNCaP; experiment: Antitumor activity against human LNCAP cell xenografted mouse by hollow fiber assay; type: functional, cell-based; procedure, shortened: as §1
[22] = test system: Mus musculus; experiment: Toxicity in human KB cell xenografted mouse at 50 mg/kg; type: organism-based; design: dose 50 mg/kg; conditions: in vivo
[23] = test system: Mus musculus; experiment: Toxicity in human LNCaP cell xenografted mouse at 50 mg/kg; type: organism-based; design: dose 50 mg/kg; conditions: in vivo
[24] = test system: Mus musculus; experiment: Toxicity in human LU1 cell xenografted mouse at 50 mg/kg; type: organism-based; design: dose 50 mg/kg; conditions: in vivo
[25] = test system: Candida albicans; experiment: Antimicrobial activity against Candida albicans assessed as 99.9 % growth inhibition after 18 hrs by zone-of-inhibition assay; type: functional

## CC1=CC(=O)c2c(O)ccc(-c3ccc(O)c4c3C(=O)C(C)=CC4=O)c2C1=O [MARITINONE]
[1]
  EC50: 0.3 µg/mL (≈ 0.801 µM)
[2]
  EC50: 1.4 µg/mL (≈ 3.74 µM)
[3]
  EC50: 2.2 µg/mL (≈ 5.88 µM)
[4]
  CC50: 2.2 µg/mL (≈ 5.88 µM)
[5]
  IC50: 200 µg/mL (≈ 534 µM)
[6]
  Activity: >1000 µg/mL
[7]
  IC50: 9 µg/mL (≈ 24 µM)
[8]
  Activity: 300 µg/mL
[9]
  IC50: 20 µg/mL (≈ 53.4 µM)
[10]
  Activity: 80 µg/mL
[11]
  IC50: 600 µg/mL (≈ 1600 µM)
[12]
  IC50: 40 µg/mL (≈ 107 µM)
[13]
  IC50: 20 µg/mL (≈ 53.4 µM)
[14]
  Activity: 200 µg/mL
[15]
  IC50: 9 µg/mL (≈ 24 µM)
[16]
  Activity: 80 µg/mL
[17]
  IC50: 40 µg/mL (≈ 107 µM)
[18]
  Activity: >1000 µg/mL
[19]
  Activity: inactive
[20]
  Activity: inactive
[21]
  Activity: inactive
[22]
  Activity: Toxic
[23]
  Activity: Toxic
[24]
  Activity: Toxic
[25]
  Activity: 40 µg/mL
